Assay outcomes: PubChem BioAssay, The Scripps Research Institute Molecular Screening Center
This is a sample that favours compounds with a hit; in the whole collection about 3.2% have one here.
PRMT1 FP inh: PRMT1 (human) inhibition, primary screen. recombinant PRMT1, activity-based probe fluorescence polarization. inhibition, % at 2.79 µM. AID 652257. Q99873. 1.3% of 370,000 active;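 active means inhibition above about 21% made by adding two undisclosed values, limit read from the data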
LEDGF integ inh: blocks HIV-1 LEDGF/p75-dependent DNA integration; TR-FRET IN-LEDGF/p75 DNA integration, Eu/Cy5; inhibition, % at 3.7 µM; 0.64% of 370,000 active;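 active means inhibition above the screen-wide mean plus 3 SD, cut at about 13% in these data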;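 further: signal is the Cy5 over europium emission ratio at 671 and 618 nm; 0% = plate median of compound wells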
DAGLB inhibitor: diacylglycerol lipase beta (human) inhibition; inhibition, % at 5.17 µM; Q8NCG7; HEK293T DAGLB membrane lysate, EnzChek fluorogenic substrate; AID 504411; 0.059% of 340,000 active; in the data active means inhibition above about 34%;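 further: 0% = enzyme with vehicle and 100% = wells lacking enzyme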
rCAG RNA binder: molecules binding r(CAG) RNA repeats; inhibition, % at 3 µM; 1.3% of 370,000 active; AID 651821; r(CAG) RNA repeat, TO-PRO-1 dye displacement fluorescence;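 active means inhibition above the plate cutoff, the mean of all test compounds on that plate plus 3 SD, cut at about 35% in these data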;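 further: 0% = DMSO alone and 100% = 100 µM mitoxantrone as full dye displacement; higher means more dye released from RNA so lower well fluorescence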
ABHD4 inh: ABHD4 (mouse) inhibition, primary FP screen. Q8VD66. purified mABHD4, FP-Rh probe fluorescence polarization. inhibition, % at 8.92 µM. 0.54% of 370,000 active. AID 720543;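 active means inhibition exceeding the mean over every tested compound plus 3 SD, cut at about 30% in these data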;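 further: 0% = plate median of compound wells and 100% = S159A mutant with DMSO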
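Test system: mABHD4 protein | Buffer or medium: HEPES pH 7.0 buffer, 150 mM NaCl, 0.01% Pluronic F-127 | Probe or stimulus: FP-Rh fluorescent activity-based probe, added after compound pre-incubation | Timing: Pre-incubation 45 min, probe exposure 60 min, at 25 °C | Technique: Fluorescence polarization, excitation 525 nm, emission 598 nm, BODIPY TMR filters | Repeats: Single well per compound (singlicate)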
HTRA1 inh: HTRA1 (human) protease inhibition; Q92743; recombinant HTRA1, FP-rhodamine activity-based probe, fluorescence polarization; inhibition, % at 5.96 µM; 0.5% of 340,000 active; AID 504803; in the data active means inhibition above about 36%;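 further: 0% = enzyme with DMSO and 100% = wells lacking enzyme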
Target sequence (Q92743 whole entry, looked up): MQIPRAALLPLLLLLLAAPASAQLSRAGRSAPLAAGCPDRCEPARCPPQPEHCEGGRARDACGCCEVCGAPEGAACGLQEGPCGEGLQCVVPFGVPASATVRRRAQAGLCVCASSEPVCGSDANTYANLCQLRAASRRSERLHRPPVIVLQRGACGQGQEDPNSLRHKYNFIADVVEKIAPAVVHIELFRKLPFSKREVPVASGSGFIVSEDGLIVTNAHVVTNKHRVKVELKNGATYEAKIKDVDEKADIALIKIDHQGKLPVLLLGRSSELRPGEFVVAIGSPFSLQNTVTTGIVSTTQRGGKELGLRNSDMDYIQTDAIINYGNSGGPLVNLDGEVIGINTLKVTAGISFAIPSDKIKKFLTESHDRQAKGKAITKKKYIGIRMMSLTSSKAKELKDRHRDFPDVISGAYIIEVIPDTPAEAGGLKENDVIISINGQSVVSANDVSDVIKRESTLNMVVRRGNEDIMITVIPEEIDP
PRMT1 confirm: confirmation of human PRMT1 inhibitors | shares compounds with PRMT1 FP inh | recombinant His-PRMT1, activity-based probe fluorescence polarization | inhibition, % at 2.79 µM | 42% of 3,300 active | AID 687036;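 active means mean inhibition across replicates above the hit cutoff derived for the earlier primary screen, cut at about 22% in these data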
* marks the source's active call; other numbers are inactive results.

For CCN1CCN(C(=S)c2ccc(Br)cc2)CC1 the results were PRMT1 FP inh 36*, LEDGF integ inh 0, DAGLB inhibitor -4, rCAG RNA binder -5, ABHD4 inh 2, HTRA1 inh -32 and PRMT1 confirm 35*.
`CN(c1ccccc1)S(=O)(=O)c1ccc(NC(=O)c2nc(S(C)(=O)=O)ncc2Cl)cc1` gave PRMT1 FP inh 40*, LEDGF integ inh 2, DAGLB inhibitor 0, rCAG RNA binder 6, ABHD4 inh -10, HTRA1 inh -29 and PRMT1 confirm 49*.
`NC(=O)c1ccc(SCC(=O)OCC(=O)NC2CCCCCCC2)c([N+](=O)[O-])c1` gave PRMT1 FP inh 65*, LEDGF integ inh 0, DAGLB inhibitor 1, rCAG RNA binder 8, ABHD4 inh 10, HTRA1 inh 3 and PRMT1 confirm 30*.
CC(=C/c1ccccc1)/C=N/n1c(-c2ccco2)n[nH]c1=S was read as PRMT1 FP inh 32*, LEDGF integ inh -1, DAGLB inhibitor 1, rCAG RNA binder 32, ABHD4 inh 11, HTRA1 inh 2 and PRMT1 confirm 18.
For CCOc1ccc(NC(=O)CN(C)C(=O)c2csc3c2CCCC3)cc1OCC the results were PRMT1 FP inh -4, LEDGF integ inh -2, DAGLB inhibitor -2, rCAG RNA binder 5, ABHD4 inh -4 and HTRA1 inh -2.
`CS(=O)(=O)c1ccc(S(=O)CC(=O)OCc2ccccc2)c([N+](=O)[O-])c1` (configuration not stated) gave PRMT1 FP inh 66*, LEDGF integ inh 9, DAGLB inhibitor -17, rCAG RNA binder 5, ABHD4 inh 1, HTRA1 inh 1 and PRMT1 confirm 34*.
For O=C(NCCOc1ccccc1Cl)C(=O)c1c[nH]c2ccccc12 the results were PRMT1 FP inh -1, LEDGF integ inh 1, DAGLB inhibitor -3, rCAG RNA binder 12, ABHD4 inh -28 and HTRA1 inh -35.
For CCN(CC)CCSc1nc2c([nH]1)c(=S)n(C)c(=O)n2C the results were PRMT1 FP inh 42*, LEDGF integ inh -2, DAGLB inhibitor 0, rCAG RNA binder 4, ABHD4 inh -2, HTRA1 inh 4 and PRMT1 confirm 3.
CCOc1ccc(N2C(=O)CC(Sc3nnnn3-c3ccccc3)C2=O)cc1 (configuration not stated) was read as PRMT1 FP inh 76*, LEDGF integ inh -1, DAGLB inhibitor -1, rCAG RNA binder 1, ABHD4 inh -13, HTRA1 inh 0 and PRMT1 confirm 43*.
Screening CCN(CC)c1ccc(NS(=O)(=O)c2ccc(-c3ccc(=O)[nH]n3)o2)c(C)c1 returned PRMT1 FP inh 42*, LEDGF integ inh 15*, DAGLB inhibitor 3, rCAG RNA binder 5, ABHD4 inh 20, HTRA1 inh 14 and PRMT1 confirm 3.
O=c1[nH]nc(Cc2ccc(-c3cccc(Cl)c3)o2)c2ccccc12 was read as PRMT1 FP inh -1, LEDGF integ inh -2, DAGLB inhibitor 2, rCAG RNA binder 2, ABHD4 inh -1 and HTRA1 inh 0.
For O=C(Nc1scc(-c2ccccc2)c1C(=O)O)c1ccccc1Cl the results were PRMT1 FP inh 1, LEDGF integ inh 8, DAGLB inhibitor 10, rCAG RNA binder 19, ABHD4 inh -8 and HTRA1 inh -4.
For Nc1nnc(SCC(=O)NNC(=O)c2ccc([N+](=O)[O-])cc2)s1 the results were PRMT1 FP inh 2, LEDGF integ inh 5, DAGLB inhibitor 1, rCAG RNA binder 0, ABHD4 inh 2 and HTRA1 inh -2.
`O=C(NCc1ccncc1)C(=O)NCC1OCCN1S(=O)(=O)c1ccc(F)cc1` (configuration not stated) gave PRMT1 FP inh 0, LEDGF integ inh 1, DAGLB inhibitor 5, rCAG RNA binder 3, ABHD4 inh 2 and HTRA1 inh -4.
CCn1c(Cl)c(C=O)s/c1=N\S(=O)(=O)c1ccccc1 was read as PRMT1 FP inh 49*, LEDGF integ inh 2, DAGLB inhibitor -4, rCAG RNA binder 0, ABHD4 inh -4, HTRA1 inh -29 and PRMT1 confirm 27*.
For Cc1ccc2cc(CN(Cc3ccco3)C(=O)c3cccs3)c(=O)[nH]c2c1 the results were PRMT1 FP inh 30*, LEDGF integ inh 6, DAGLB inhibitor 4, rCAG RNA binder 10, ABHD4 inh -2, HTRA1 inh -12 and PRMT1 confirm 2.
O=C1C2C3C=CC(CNS(=O)(=O)c4ccccc4[N+](=O)[O-])(O3)C2C(=O)N1c1ccccc1 (configuration not stated) was read as PRMT1 FP inh 76*, LEDGF integ inh 0, DAGLB inhibitor 0, rCAG RNA binder 3, ABHD4 inh -4, HTRA1 inh 2 and PRMT1 confirm 42*.
Screening CN(C)c1cccc2c1C(=O)c1ccccc1C2=O returned PRMT1 FP inh 3, LEDGF integ inh -8, DAGLB inhibitor 24, rCAG RNA binder 2, ABHD4 inh 23 and HTRA1 inh 26.
Screening Oc1sc(C=Nc2ccc(F)cc2)c2ccccc12 returned PRMT1 FP inh 0, LEDGF integ inh 3, DAGLB inhibitor -7, rCAG RNA binder -8, ABHD4 inh -2 and HTRA1 inh 6.
`CCN1CCSc2ccc(C(=O)NCc3ccccc3F)cc21` gave PRMT1 FP inh 52*, LEDGF integ inh 3, DAGLB inhibitor 0, rCAG RNA binder 15, ABHD4 inh 3, HTRA1 inh -9 and PRMT1 confirm 4.
Screening COc1ccc(C(=O)NC(=O)CSc2nc3nc(C)cc(C)n3n2)cc1 returned PRMT1 FP inh 27*, LEDGF integ inh 0, DAGLB inhibitor 2, rCAG RNA binder 3, ABHD4 inh 4, HTRA1 inh 4 and PRMT1 confirm 2.
Screening Cc1ccc(NC(=O)C(=O)NCC2CCCO2)cc1 (configuration not stated) returned PRMT1 FP inh 0, LEDGF integ inh -3, DAGLB inhibitor -1, rCAG RNA binder -1, ABHD4 inh -4 and HTRA1 inh 1.
For C/C(=N\NC(=O)c1cccc(C)c1)c1ccc(N2CCOCC2)cc1 the results were PRMT1 FP inh 1, LEDGF integ inh -1, DAGLB inhibitor -1, rCAG RNA binder -2, ABHD4 inh 4 and HTRA1 inh -5.
Screening NC(=O)c1ccc(SCC(=O)OCC(=O)NCc2ccco2)c([N+](=O)[O-])c1 returned PRMT1 FP inh 26*, LEDGF integ inh 0, DAGLB inhibitor 0, rCAG RNA binder 7, ABHD4 inh 8, HTRA1 inh -2 and PRMT1 confirm 2.
